ChEMBL document CHEMBL5214977, “Discovery and Optimization of Quinoline Analogues as Novel Potent Antivirals against Enterovirus D68” (J Med Chem, 2022)
Active and inactive are the calls of the source. The rule behind the calls is not given here.

What was measured:
enterovirus D68 [1] = test: Antiviral activity against Enterovirus D68 infected in human RD cells assessed as inhibition of VP1 expression level incubated for 12 hrs by Hoechst 33342 staining based immunofluorescence assay; assay type: functional, organism-based; conditions: dose 0.1-10 µM, DDE = dose-dependent effect
Procedure, shortened: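 RD cells were infected with EV-D68 at MOI 1 together with compound for 12 h. Cells were fixed in 4% formaldehyde for 30 min and permeabilized in 0.1% Triton X-100 for 30 min, then blocked with 5% bovine serum. Staining used rabbit anti-VP1 with an Alexa-546 secondary and 1 μM Hoechst33342 nuclear stain, imaged by fluorescence microscopy.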

enterovirus D68 [2] = test: Antiviral activity against Enterovirus D68 infected in human RD cells assessed as inhibition of viral replication at 1 uM incubated for 1.5 hrs by crystal violet staining based plaque formation assay; assay type: functional, organism-based
Procedure, shortened: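 Overnight RD monolayers received serially diluted virus stock plus compound for 1.5 h. Supernatant was removed and cells were overlaid with 2× DMEM containing 2% low-melting agarose. At 72 hpi cells were fixed with 4% paraformaldehyde for 4 h at room temperature and stained with 1% crystal violet to count plaques.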

enterovirus D68 [3] = test: Antiviral activity against Enterovirus D68 infected in human RD cells assessed as inhibition of VP1 expression level incubated for 1.5 hrs by Western blot analysis; assay type: functional, organism-based; conditions: dose 0.1-10 µM, DDE = dose-dependent effect
Procedure, shortened: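 RD cells (8.0 × 10^4 per well) were grown for 24 h, then infected with EV-D68 at MOI 0.01 for 1.5 h with gradient-diluted compound or DMSO. Lysates were made at 12 hpi in RIPA buffer and run on 10% SDS-PAGE. Blots were probed with anti-EV-D68 VP1 and anti-tubulin antibodies, with HRP secondary and ECL detection.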

[4] = Selectivity index, ratio of CC50 for human RD cells to EC50 for Enterovirus-D68 STL-2014-12 infected in human RD cells to; assay type: toxicity, cell-based
Procedure, shortened: (§1)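 EC50 came from a CPE reduction assay. RD cells (1.5 × 10^4 per well, grown 24 h) were infected with 100 TCID50 of the named strain and given 3-fold dilutions from 0.01 to 200 μM. After 72 h at 37 °C, ATP was read by CellTiter-Glo and normalized to infected and uninfected controls. CC50 came from uninfected cells under the same dilutions, 72 h and ATP readout. SI = CC50/EC50.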

[5] = Selectivity index, ratio of CC50 for human RD cells to EC50 for Enterovirus-D68 fermon infected in human RD cells; assay type: toxicity, cell-based; conditions: read-out: Ratio CC50/EC50; procedure, shortened: as §1
[6] = AUC (0 to t) in Sprague-Dawley rat at 5 mg/kg, po measured upto 24 hrs by LC-MS/MS analysis; assay type: ADME, organism-based; design: dose 5 mg/kg, time < 24 hrs, route po; conditions: in vivo
Procedure, shortened: (§2)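 Male SD rats (6–9 or 6–8 weeks old, n = 3 per route) received a single 1 mg/kg iv or 5 mg/kg po dose. The vehicle was 5% DMSO/5% Solutol HS-15/90% water or 5% DMSO/95% HP-β-CD in water. Jugular blood was drawn into heparin at 0.083 (iv only), 0.25, 0.5, 1, 2, 4, 6 and 24 h. Plasma was analysed by LC-MS/MS. Values are mean ± SD.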

[7] = Selectivity index, ratio of CC50 for human RD cells to EC50 for Enterovirus-D68 US/MO/14-18947 infected in human RD cells; assay type: toxicity, cell-based; conditions: read-out: Ratio CC50/EC50; procedure, shortened: as §1
enterovirus D68 [8] = test: Antiviral activity against Enterovirus-D68 US/KY/14-18953 infected in human RD cells assessed as reduction in virus induced cytopathic effect by measuring ATP level incubated for 72 hrs by cell titer-glo luminescent cell viability assay; assay type: functional, organism-based; conditions: Enterovirus D, US/KY/14-18953, RD
Procedure, shortened: (§3)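 RD cells seeded at 1.5 × 10^4/well and grown 24 h, then given 100 TCID50 virus plus compound in 3-fold dilutions (0.01–200 μM). DMSO control. Incubated 37 °C for 72 h; ATP read by CellTiter-Glo luminescence and normalized to uninfected and infected controls. EC50 is the concentration giving 50% CPE reduction. Strains: STL-2014-12, US/KY/14-18953, US/MO/14-18947, Fermon.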

[9] = AUC (0 to infinity) in Sprague-Dawley rat at 5 mg/kg, po measured upto 24 hrs by LC-MS/MS analysis; assay type: ADME, organism-based; design: time < 24 hrs, dose 5 mg/kg, route po; conditions: in vivo; procedure, shortened: as §2
[10] = Cmax in Sprague-Dawley rat at 5 mg/kg, po measured upto 24 hrs by LC-MS/MS analysis; assay type: ADME, organism-based; design: dose 5 mg/kg, time < 24 hrs, route po; conditions: in vivo; procedure, shortened: as §2
[11] = AUC (0 to infinity) in Sprague-Dawley rat at 1 mg/kg, iv measured upto 24 hrs by LC-MS/MS analysis; assay type: ADME, organism-based; design: dose 1 mg/kg, time < 24 hrs, route iv; conditions: in vivo; procedure, shortened: as §2
[12] = Oral bioavailability in Sprague-Dawley rat at 5 mg/kg measured upto 24 hrs by LC-MS/MS analysis; assay type: ADME, organism-based; conditions: in vivo; procedure, shortened: as §2
[13] = C0 in Sprague-Dawley rat at 1 mg/kg, iv measured upto 24 hrs by LC-MS/MS analysis; assay type: ADME, organism-based; conditions: in vivo; procedure, shortened: as §2
enterovirus D68 [14] = test: Antiviral activity against Enterovirus-D68 STL-2014-12 infected in human RD cells assessed as reduction in virus induced cytopathic effect by measuring ATP level incubated for 72 hrs by cell titer-glo luminescent cell viability assay; assay type: functional, organism-based; procedure, shortened: as §3
enterovirus D68 [15] = test: Antiviral activity against Enterovirus-D68 fermon infected in human RD cells assessed as reduction in virus induced cytopathic effect by measuring ATP level incubated for 72 hrs by cell titer-glo luminescent cell viability assay; assay type: functional, organism-based; conditions: Enterovirus D; procedure, shortened: as §3
[16] = Selectivity index, ratio of CC50 for human RD cells to EC50 for Enterovirus-D68 US/KY/14-18953 infected in human RD cells; assay type: toxicity, cell-based; conditions: read-out: Ratio CC50/EC50; procedure, shortened: as §1
[17] = Half life in Sprague-Dawley rat at 5 mg/kg, po measured upto 24 hrs by LC-MS/MS analysis; assay type: ADME, organism-based; conditions: in vivo; procedure, shortened: as §2
[18] = Half life in Sprague-Dawley rat at 1 mg/kg, iv measured upto 24 hrs by LC-MS/MS analysis; assay type: ADME, organism-based; conditions: in vivo; procedure, shortened: as §2
enterovirus D68 [19] = test: Antiviral activity against Enterovirus-D68 US/MO/14-18947 infected in human RD cells assessed as reduction in virus induced cytopathic effect by measuring ATP level incubated for 72 hrs by cell titer-glo luminescent cell viability assay; assay type: functional, organism-based; conditions: Enterovirus D, US/MO/14-18947, RD; procedure, shortened: as §3
[20] = Tmax in Sprague-Dawley rat at 5 mg/kg, po measured upto 24 hrs by LC-MS/MS analysis; assay type: ADME, organism-based; conditions: in vivo; procedure, shortened: as §2
[21] = AUC(0 to t) in Sprague-Dawley rat at 1 mg/kg, iv measured upto 24 hrs by LC-MS/MS analysis; assay type: ADME, organism-based; design: dose 1 mg/kg, time < 24 hrs, route iv; conditions: in vivo; procedure, shortened: as §2
enterovirus D68 [22] = test: Antiviral activity against Enterovirus-D68 infected in human HeLa cells assessed as reduction in virus induced cytopathic effect incubated for […] by plaque reduction assay; assay type: functional, organism-based; conditions: Enterovirus D
RD = test: Cytotoxicity against human RD cells assessed as inhibition of cell viability by measuring ATP level incubated for 72 hrs by cell titer-glo luminescent cell viability assay; assay type: functional
Procedure, shortened: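 Uninfected RD cells seeded at 1.5 × 10^4/well and grown 24 h, then exposed to compound in 3-fold dilutions (0.01–200 μM), with DMSO as cell control. ATP read by CellTiter-Glo luminescence after 72 h; CC50 is the 50% cytotoxic concentration.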

[23] = Metabolic stability in rat liver microsomes assessed as half life at 1 uM incubated upto 60 mins in presence of NADPH by LC-MS/MS analysis; assay type: ADME, Microsome; conditions: 1 h
Procedure, shortened: (§4)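 Test compound at 1 μM final was incubated at 37 °C with 0.5 mg/mL liver microsomal protein and 1 mM NADPH, alongside a no-NADPH control. Samples were quenched at 0, 5, 15, 30 and 60 min into solution containing verapamil internal standard, then centrifuged and analysed by LC-MS/MS. t1/2 and intrinsic clearance were derived from the extent of metabolism.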

enterovirus D68 [24] = test: Antiviral activity against Enterovirus D68 infected in human RD cells assessed as increase in viral RNA release temperature at 10 ug/ml incubated for 15 mins by particle release thermal stability assay (reference value: 52 degree C); assay type: functional; conditions: dose 10 µg/ml, 0.25 h
[25] = Metabolic stability in human liver microsomes assessed as half life at 1 uM incubated upto 60 mins in presence of NADPH by LC-MS/MS analysis; assay type: ADME, Microsome; conditions: 1 h; procedure, shortened: as §4
[26] = Metabolic stability in Beagle dog liver microsomes assessed as half life at 1 uM incubated upto 60 mins in presence of NADPH by LC-MS/MS analysis; assay type: ADME, Canis lupus familiaris, Microsome; conditions: 1 h; procedure, shortened: as §4
enterovirus D68 [27] = test: Antiviral activity against Enterovirus D68 infected in human RD cells assessed as reduction in thermal inactivation of virus at 55 degreeC at 12.5 uM incubated for 72 hrs by TCID50 assay; assay type: functional, organism-based
Procedure, shortened: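 Compound at 12.5 μM or DMSO was incubated with EV-D68 (2 × 10^6 PFU/ml) at 33 °C for 30 min. The mixture was heated for 2 min at temperatures between 37 and 59 °C, then cooled to 4 °C. Residual titre was measured by TCID50 on RD cells: 10-fold virus dilutions, CPE scored after 72 h, Reed–Muench calculation.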

enterovirus D68 [28] = test: Antiviral activity against Enterovirus D68 infected in human RD cells assessed as inhibition of viral replication at 2 uM treated for 14 hrs by qRT-PCR analysis; assay type: functional, organism-based
Procedure, shortened: (§5)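 RD cells grown for 24 h were infected at 0 h with EV-D68 (MOI 0.01), and virus was washed off at 1 hpi. Compound at 2 μM or DMSO was added over set windows (0–1 h, after 1 hpi, or 0–14 h). Supernatants were collected at 14 hpi. Viral RNA copies were measured by qRT-PCR against a copy-number standard curve. Values are mean ± SD.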

enterovirus D68 [29] = test: Antiviral activity against Enterovirus D68 infected in human RD cells assessed as inhibition of viral replication at 2 uM treated for 1 hr by qRT-PCR analysis; assay type: functional, organism-based; procedure, shortened: as §5
[30] = Enterovirus D, STL-2014-12, RD, 72 h

## CCc1nc(-c2cnc3ccc(-c4ccc(N)cc4)cc3c2)no1
Enterovirus D68 [1]
  Activity: Dde
Enterovirus D68 [2]
  Activity: Active
Enterovirus D68 [3]
  Activity: Dde

## CCc1nc(-c2cnc3ccc(-c4ccc(N)cc4)cc3c2)no1.Cl
[4]
  Ratio CC50/EC50: > 139
[5]
  selectivity ratio: > 185
[6]
  AUC: 49.5 ng·h/mL
[7]
  selectivity ratio: > 159
Enterovirus D68 [8]
  EC50: 70 nM
[9]
  AUC: 53.8 ng·h/mL
[10]
  Cmax: 36.1 ng/mL
[11]
  AUC: 158 ng·h/mL
[12]
  F: 6.8%
[13]
  C0: 1370 ng/mL
Enterovirus D68 [14]; rd
  EC50: 80 nM
Enterovirus D68 [15]
  EC50: 60 nM
[16]
  selectivity ratio: > 159
[17]
  t1/2: 1.06 h
[18]
  t1/2: 0.309 h
Enterovirus D68 [19]
  EC50: 70 nM
[20]
  Tmax: 0.417 h
[21]
  AUCt: 157 ng·h/mL

## CCOC(=O)c1ccc(OCCC2CCN(c3ccc(C)nn3)CC2)cc1 [PIRODAVIR]
Enterovirus D68 [22]
  EC50: 1610 nM

## Nc1ccc(-c2ccc3ncc(-c4noc(C(F)(F)F)n4)cc3c2)cc1 [listing 1 of 2 here]
[4]
  Ratio CC50/EC50: > 50
RD
  CC50: > 2500 nM
[6]
  AUC: 307 ng·h/mL
[23]
  t1/2: 0.683 h
[9]
  AUC: 320 ng·h/mL
[10]
  Cmax: 108 ng/mL
[11]
  AUC: 268 ng·h/mL
[12]
  F: 23.9%
[13]
  C0: 637 ng/mL
Enterovirus D68 [14]; [30]
  EC50: 50 nM
[17]
  t1/2: 1.21 h
Enterovirus D68 [24]
  T: 55 °C
[18]
  t1/2: 1.92 h
[25]
  t1/2: 2.47 h
[20]
  Tmax: 1 h
[21]
  AUCt: 253 ng·h/mL
[26]
  t1/2: 0.288 h

## Cl.Nc1ccc(-c2ccc3ncc(-c4noc(C(F)(F)F)n4)cc3c2)cc1
[4]
  Ratio CC50/EC50: > 111
[5]
  selectivity ratio: > 123
[7]
  selectivity ratio: > 123
Enterovirus D68 [8]
  EC50: 90 nM
Enterovirus D68 [14]; rd
  EC50: 100 nM
Enterovirus D68 [15]
  EC50: 90 nM
[16]
  selectivity ratio: > 123
Enterovirus D68 [19]
  EC50: 90 nM

## Cc1cc(CCCOc2c(C)cc(-c3noc(C(F)(F)F)n3)cc2C)on1 [PLECONARIL]
Enterovirus D68 [22]
  EC50: 430 nM
[4]; RD cells, read-out: Ratio CC50/EC50
  selectivity ratio: > 250
[5]
  selectivity ratio: > 333
RD
  CC50: > 200000 nM
[7]
  selectivity ratio: > 156
Enterovirus D68 [27]
  Activity: Active
Enterovirus D68 [8]
  EC50: 240 nM
Enterovirus D68 [14]; [30]
  EC50: 400 nM
Enterovirus D68 [15]
  EC50: 300 nM
[16]
  selectivity ratio: > 417
Enterovirus D68 [19]
  EC50: 640 nM

## Nc1ccc(-c2ccc3ncc(-c4noc(C(F)(F)F)n4)cc3c2)cc1 [listing 2 of 2 here]
Enterovirus D68 [28]
  Activity: Active
Enterovirus D68 [29]
  Activity: Active
Enterovirus D68 [1]
  Activity: Dde
Enterovirus D68 [27]
  Activity: Active
Enterovirus D68 [2]
  Activity: Active
Enterovirus D68 [3]
  Activity: Dde
